{
  "source": "ChEMBL document CHEMBL1145462",
  "about": "“In vivo pharmacodynamic activity of the glycopeptide dalbavancin” (Antimicrob Agents Chemother, 2007)",
  "key": {"Streptococcus pneumoniae [1]": {"tested_on": "Streptococcus pneumoniae", "assay": "AUC/MIC ratio of Streptococcus pneumoniae 1199 infected neutropenic mouse thigh infection model at 0.40 mg/kg, ip administered every 24 hrs by static effect experiment", "format": "functional", "settings": "dose 0.4 mg/kg; route intraperitoneal"}, "Staphylococcus aureus [2]": {"tested_on": "Staphylococcus aureus", "assay": "AUC/MIC ratio of Staphylococcus aureus ATCC 25923 infected neutropenic mouse thigh infection model at 42.7 mg/kg, ip administered every 24 hrs by static effect experiment", "format": "functional", "settings": "route intraperitoneal"}, "Streptococcus pneumoniae [3]": {"tested_on": "Streptococcus pneumoniae", "assay": "AUC/MIC ratio of Streptococcus pneumoniae 1293 infected neutropenic mouse thigh infection model at 1.28 mg/kg, ip administered every 72 hrs by 1-log killing experiment", "format": "functional", "settings": "route intraperitoneal"}, "Staphylococcus aureus [4]": {"tested_on": "Staphylococcus aureus", "assay": "AUC/MBC ratio of Staphylococcus aureus 31005 infected neutropenic mouse thigh infection model at 94.6 mg/kg, ip administered every 72 hrs by 1-log killing experiment", "format": "functional", "settings": "route intraperitoneal"}, "Streptococcus pneumoniae [5]": {"tested_on": "Streptococcus pneumoniae", "assay": "AUC/MIC ratio of Streptococcus pneumoniae 1293 infected neutropenic mouse thigh infection model at 1.01 mg/kg, ip administered every 72 hrs by static effect experiment", "format": "functional", "settings": "route intraperitoneal"}, "Staphylococcus aureus [6]": {"tested_on": "Staphylococcus aureus", "assay": "AUC/MBC ratio of Staphylococcus aureus 33591 infected neutropenic mouse thigh infection model at 27.7 mg/kg, ip administered every 24 hrs by 1-log killing experiment", "format": "functional", "settings": "route intraperitoneal"}, "Streptococcus pneumoniae [7]": {"tested_on": "Streptococcus pneumoniae", "assay": "AUC/MIC ratio of Streptococcus pneumoniae 1396 infected neutropenic mouse thigh infection model at 0.52 mg/kg, ip administered every 72 hrs by static effect experiment", "format": "functional", "settings": "route intraperitoneal"}, "Staphylococcus aureus [8]": {"tested_on": "Staphylococcus aureus", "assay": "Antibacterial activity against Staphylococcus aureus ATCC 25923 by microdilution method", "format": "functional", "summary_of_the_method": "(§1)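 MIC and MBC were determined by CLSI broth microdilution, in duplicate on at least two occasions. Staphylococci were grown in Mueller-Hinton broth and agar; pneumococci were plated on sheep blood agar.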"}, "Staphylococcus aureus [9]": {"tested_on": "Staphylococcus aureus", "assay": "AUC/MBC ratio of Staphylococcus aureus ATCC 25923 infected neutropenic mouse thigh infection model at 42.7 mg/kg, ip administered every 24 hrs by static effect experiment", "format": "functional", "settings": "route intraperitoneal"}, "Staphylococcus aureus [10]": {"tested_on": "Staphylococcus aureus", "assay": "AUC/MIC ratio of Staphylococcus aureus ATCC 25923 infected neutropenic mouse thigh infection model at 60 mg/kg, ip administered every 24 hrs by 2-log killing experiment", "format": "functional", "settings": "route intraperitoneal"}, "Streptococcus pneumoniae [11]": {"tested_on": "Streptococcus pneumoniae", "assay": "AUC/MIC ratio of Streptococcus pneumoniae 1199 infected neutropenic mouse thigh infection model at 0.49 mg/kg, ip administered every 24 hrs by 1-log killing experiment", "format": "functional", "settings": "route intraperitoneal"}, "Staphylococcus aureus [12]": {"tested_on": "Staphylococcus aureus", "assay": "AUC/MIC ratio of Staphylococcus aureus ATCC 25923 infected neutropenic mouse thigh infection model at 185 mg/kg, ip administered every 72 hrs by 1-log killing experiment", "format": "functional", "settings": "route intraperitoneal"}, "Streptococcus pneumoniae [13]": {"tested_on": "Streptococcus pneumoniae", "assay": "Bactericidal activity against penicillin-susceptible Streptococcus pneumoniae ATCC 10813 infected neutropenic Swiss ICR mouse thigh infection model assessed as drug level causing 2-log reduction of bacterial count at 1.26 mg/kg, ip dosed every 36 hrs", "format": "functional", "settings": "route intraperitoneal", "summary_of_the_method": "(§2)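 Neutropenic mice (cyclophosphamide ip 150 mg/kg day −4, 100 mg/kg day −1, then every 48 h) received 0.1 ml log-phase inoculum per thigh under halothane. Intraperitoneal dalbavancin started 2 h later and was given for 6 days at q12h, q24h, q36h or q72h, two mice per regimen. Thigh CFU were counted at 144 h. Endpoint doses relative to start-of-therapy counts came from Hill-model nonlinear regression and are expressed per 24 h.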"}, "Staphylococcus aureus [14]": {"tested_on": "Staphylococcus aureus", "assay": "AUC/MBC ratio of methicillin-resistant Staphylococcus aureus infected neutropenic mouse thigh infection model at 37.7 mg/kg, ip administered every 24 hrs by static effect experiment", "format": "functional", "settings": "route intraperitoneal"}, "Streptococcus pneumoniae [15]": {"tested_on": "Streptococcus pneumoniae", "assay": "AUC/MIC ratio of Streptococcus pneumoniae ATCC 10813 infected neutropenic mouse thigh infection model at 0.71 mg/kg, ip administered every 72 hrs by static effect experiment", "format": "functional", "settings": "route intraperitoneal"}, "Staphylococcus aureus [16]": {"tested_on": "Staphylococcus aureus", "assay": "AUC/MIC ratio of Staphylococcus aureus 33591 infected neutropenic mouse thigh infection model at 93 mg/kg, ip administered every 72 hrs by 1-log killing experiment", "format": "functional", "settings": "route intraperitoneal"}, "Staphylococcus aureus [17]": {"tested_on": "Staphylococcus aureus", "assay": "AUC/MBC ratio of Staphylococcus aureus ATCC 25923 infected neutropenic mouse thigh infection model at 214 mg/kg, ip administered every 72 hrs by 2-log killing experiment", "format": "functional", "settings": "route intraperitoneal"}, "Staphylococcus aureus [18]": {"tested_on": "Staphylococcus aureus", "assay": "AUC/MBC ratio of methicillin-resistant Staphylococcus aureus infected neutropenic mouse thigh infection model at 45.3 mg/kg, ip administered every 24 hrs by 1-log killing experiment", "format": "functional", "settings": "route intraperitoneal"}, "Streptococcus pneumoniae [19]": {"tested_on": "Streptococcus pneumoniae", "assay": "AUC/MIC ratio of Streptococcus pneumoniae 1325 infected neutropenic mouse thigh infection model at 0.99 mg/kg, ip administered every 72 hrs by 1-log killing experiment", "format": "functional", "settings": "route intraperitoneal"}, "Streptococcus pneumoniae [20]": {"tested_on": "Streptococcus pneumoniae", "assay": "AUC/MIC ratio of Streptococcus pneumoniae 1325 infected neutropenic mouse thigh infection model at 1.73 mg/kg, ip administered every 24 hrs by 2-log killing experiment", "format": "functional", "settings": "route intraperitoneal"}, "Staphylococcus aureus [21]": {"tested_on": "Staphylococcus aureus", "assay": "Antibacterial activity against Staphylococcus aureus ATCC 25923 in presence of 95% mouse serum ultrafiltrate", "format": "functional", "summary_of_the_method": "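MIC determined in broth, heat-treated (100°C, 30 min) 95% mouse serum, and 95% mouse serum ultrafiltrate, using arithmetic dilutions of 0.02 mg/liter per tube. Protein binding estimated as (MIC in 95% serum − MIC in ultrafiltrate)/MIC in 95% serum.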"}, "Staphylococcus aureus [22]": {"tested_on": "Staphylococcus aureus", "assay": "AUC/MIC ratio of Staphylococcus aureus 307109 infected neutropenic mouse thigh infection model at 37 mg/kg, ip administered every 72 hrs by 2-log killing experiment", "format": "functional", "settings": "route intraperitoneal"}, "Staphylococcus aureus [23]": {"tested_on": "Staphylococcus aureus", "assay": "Bactericidal activity in ip dosed […] Staphylococcus aureus ATCC 29213 infected neutropenic mouse thigh infection model assessed as reduction of colony count after 96 hrs by time kill study", "format": "functional, Thigh muscle", "summary_of_the_method": "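Neutropenic mice (cyclophosphamide ip 150 mg/kg day −4, 100 mg/kg day −1, then every 48 h) infected in thigh with 0.1 ml log-phase inoculum (10^6.6–10^7.6 CFU/ml) under halothane. Single ip doses of 5, 10, 20, 40, or 80 mg/kg were given 2 h later. Two mice sampled at 0.5–96 h. Thighs processed for CFU, reported as mean ± SD log10 CFU/thigh.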"}, "Streptococcus pneumoniae [24]": {"tested_on": "Streptococcus pneumoniae", "assay": "AUC/MIC ratio of Streptococcus pneumoniae 1199 infected neutropenic mouse thigh infection model at 0.72 mg/kg, ip administered every 72 hrs by static effect experiment", "format": "functional", "settings": "route intraperitoneal"}, "Streptococcus pneumoniae [25]": {"tested_on": "Streptococcus pneumoniae", "assay": "AUC/MIC ratio of Streptococcus pneumoniae 1293 infected neutropenic mouse thigh infection model at 0.65 mg/kg, ip administered every 24 hrs by 2-log killing experiment", "format": "functional", "settings": "route intraperitoneal"}, "Staphylococcus aureus [26]": {"tested_on": "Staphylococcus aureus", "assay": "AUC/MBC ratio of methicillin-resistant Staphylococcus aureus infected neutropenic mouse thigh infection model at 62 mg/kg, ip administered every 72 hrs by 1-log killing experiment", "format": "functional", "settings": "route intraperitoneal"}, "Streptococcus pneumoniae [27]": {"tested_on": "Streptococcus pneumoniae", "assay": "AUC/MIC ratio of Streptococcus pneumoniae 1329 infected neutropenic mouse thigh infection model at 1.45 mg/kg, ip administered every 24 hrs by 2-log killing experiment", "format": "functional", "settings": "route intraperitoneal"}, "Streptococcus pneumoniae [28]": {"tested_on": "Streptococcus pneumoniae", "assay": "Bactericidal activity against penicillin-susceptible Streptococcus pneumoniae ATCC 10813 infected neutropenic Swiss ICR mouse thigh infection model assessed as drug level causing 2-log reduction of bacterial count at 2.3 mg/kg, ip dosed every 12 hrs", "format": "functional", "settings": "route intraperitoneal", "summary_of_the_method": "as §2"}, "Streptococcus pneumoniae [29]": {"tested_on": "Streptococcus pneumoniae", "assay": "Antibacterial activity against Streptococcus pneumoniae 1329 by microdilution method", "format": "functional", "summary_of_the_method": "as §1"}, "Streptococcus pneumoniae [30]": {"tested_on": "Streptococcus pneumoniae", "assay": "Antibacterial activity against Streptococcus pneumoniae 1293 by microdilution method", "format": "functional", "summary_of_the_method": "as §1"}, "Staphylococcus aureus [31]": {"tested_on": "Staphylococcus aureus", "assay": "AUC/MIC ratio of Staphylococcus aureus Smith infected neutropenic mouse thigh infection model at 73.5 mg/kg, ip administered every 24 hrs by 2-log killing experiment", "format": "functional", "settings": "route intraperitoneal"}},
  "data": [
    {"smiles": "CN[C@H]1C(=O)N[C@@H]2Cc3ccc(cc3)Oc3cc4cc(c3O[C@@H]3O[C@H](C(=O)O)[C@@H](O)[C@H](O)[C@H]3NC(=O)CCCCCCCCC(C)C)Oc3ccc(cc3Cl)[C@@H](O)[C@@H]3NC(=O)[C@H](NC(=O)[C@@H]4NC(=O)[C@@H](NC2=O)c2cc(cc(O)c2Cl)Oc2cc1ccc2O)c1ccc(O)c(c1)-c1c(O[C@H]2O[C@H](CO)[C@@H](O)[C@H](O)[C@@H]2O)cc(O)cc1[C@@H](C(=O)NCCCN(C)C)NC3=O", "note": "[DALBAVANCIN]", "values": [
      {"measurement": "RatioAUC/MIC", "setting": "Streptococcus pneumoniae [1]", "result": 16},
      {"measurement": "RatioAUC/MIC", "setting": "Staphylococcus aureus [2]", "result": 216},
      {"measurement": "RatioAUC/MIC", "setting": "Streptococcus pneumoniae [3]", "result": 18},
      {"measurement": "Ratio", "setting": "Staphylococcus aureus [4]", "result": 163},
      {"measurement": "RatioAUC/MIC", "setting": "Streptococcus pneumoniae [5]", "result": 14.1},
      {"measurement": "Ratio", "setting": "Staphylococcus aureus [6]", "result": 58.3},
      {"measurement": "RatioAUC/MIC", "setting": "Streptococcus pneumoniae [7]", "result": 4},
      {"measurement": "MBC", "setting": "Staphylococcus aureus [8]", "result": 500, "unit": "ng/mL"},
      {"measurement": "MIC", "setting": "Staphylococcus aureus [8]", "result": 120, "unit": "ng/mL"},
      {"measurement": "Ratio", "setting": "Staphylococcus aureus [9]", "result": 52},
      {"measurement": "RatioAUC/MIC", "setting": "Staphylococcus aureus [10]", "result": 289},
      {"measurement": "RatioAUC/MIC", "setting": "Streptococcus pneumoniae [11]", "result": 19.4},
      {"measurement": "RatioAUC/MIC", "setting": "Staphylococcus aureus [12]", "result": 317},
      {"measurement": "Activity", "setting": "Streptococcus pneumoniae [13]", "result": 1.81},
      {"measurement": "Ratio", "setting": "Staphylococcus aureus [14]", "result": 93},
      {"measurement": "RatioAUC/MIC", "setting": "Streptococcus pneumoniae [15]", "result": 1.4},
      {"measurement": "RatioAUC/MIC", "setting": "Staphylococcus aureus [16]", "result": 160},
      {"measurement": "Ratio", "setting": "Staphylococcus aureus [17]", "result": 88.1},
      {"measurement": "Ratio", "setting": "Staphylococcus aureus [18]", "result": 109},
      {"measurement": "RatioAUC/MIC", "setting": "Streptococcus pneumoniae [19]", "result": 8.8},
      {"measurement": "RatioAUC/MIC", "setting": "Streptococcus pneumoniae [20]", "result": 34.5},
      {"measurement": "MIC", "setting": "Staphylococcus aureus [21]", "result": 500, "unit": "ng/mL"},
      {"measurement": "RatioAUC/MIC", "setting": "Staphylococcus aureus [22]", "result": 121},
      {"measurement": "Activity", "setting": "Staphylococcus aureus [23]", "result": 4},
      {"measurement": "RatioAUC/MIC", "setting": "Streptococcus pneumoniae [24]", "result": 10.3},
      {"measurement": "RatioAUC/MIC", "setting": "Streptococcus pneumoniae [25]", "result": 25.9},
      {"measurement": "Ratio", "setting": "Staphylococcus aureus [26]", "result": 48.8},
      {"measurement": "RatioAUC/MIC", "setting": "Streptococcus pneumoniae [27]", "result": 26.7},
      {"measurement": "Activity", "setting": "Streptococcus pneumoniae [28]", "result": 3.5},
      {"measurement": "MBC", "setting": "Streptococcus pneumoniae [29]", "result": 8, "unit": "ng/mL"},
      {"measurement": "MIC", "setting": "Streptococcus pneumoniae [29]", "result": 8, "unit": "ng/mL"},
      {"measurement": "MBC", "setting": "Streptococcus pneumoniae [30]", "result": 4, "unit": "ng/mL"},
      {"measurement": "MIC", "setting": "Streptococcus pneumoniae [30]", "result": 4, "unit": "ng/mL"},
      {"measurement": "RatioAUC/MIC", "setting": "Staphylococcus aureus [31]", "result": 361}
    ]}
  ]
}
